From ChEMBL document CHEMBL5252662, “Rimonabant-Based Compounds Bearing Hydrophobic Amino Acid Derivatives as Cannabinoid Receptor Subtype 1 Ligands” (ACS Med Chem Lett, 2023)
Active and inactive are the calls of the source. The rule behind the calls is not given here.

These compounds were tested against T1, Cannabinoid receptor 1 (Rattus norvegicus, UniProt P20272) (assay: Displacement of [3H]-WIN55212-2 from CB1R in rat brain membranes incubated for 60 mins by radioligand competitive binding assay). Settings: not given.
Format: cell membranes, Membrane

T1 sequence (P20272 whole entry): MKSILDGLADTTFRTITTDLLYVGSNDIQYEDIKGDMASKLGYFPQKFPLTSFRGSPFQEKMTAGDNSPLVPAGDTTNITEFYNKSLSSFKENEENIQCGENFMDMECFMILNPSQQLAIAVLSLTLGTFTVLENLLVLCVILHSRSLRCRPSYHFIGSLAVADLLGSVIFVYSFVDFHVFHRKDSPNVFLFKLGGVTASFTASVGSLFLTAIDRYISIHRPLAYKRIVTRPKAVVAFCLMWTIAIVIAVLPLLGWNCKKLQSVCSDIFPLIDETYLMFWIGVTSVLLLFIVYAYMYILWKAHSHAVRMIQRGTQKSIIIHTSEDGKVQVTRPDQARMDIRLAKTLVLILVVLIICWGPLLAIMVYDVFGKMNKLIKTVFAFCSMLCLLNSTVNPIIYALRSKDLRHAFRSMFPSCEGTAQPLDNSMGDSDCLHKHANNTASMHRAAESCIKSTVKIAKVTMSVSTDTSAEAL

Q: `CC(C)[C@H](NC(=O)c1cc(-n2cccc2)n(-c2ccccc2)n1)C(=O)O` was tested. Which Ki did it give?
A: The Ki was “Not Active”.

Q: Which Ki does the source give for `Cc1c(C(=O)N[C@H](C(=O)O)C(C)C)nn(-c2ccc(Cl)cc2Cl)c1-n1cccc1Cl` here?
A: The Ki was “Not Active”.

Q: `Cc1c(C(=O)N[C@H](C(=O)O)C(C)(C)C)nn(-c2ccccc2)c1-n1cccc1` was tested. Which Ki did it give?
A: The Ki was “Not Active”.

Q: Which Ki does the source give for `Cc1c(C(=O)N[C@H](C(=O)O)C(C)C)nn(-c2ccc(Cl)cc2)c1-n1cccc1` here?
A: The Ki was “Not Active”.

Q: For `CC(C)(C)[C@H](NC(=O)c1cc(-n2cccc2)n(-c2ccc(Cl)cc2)n1)C(=O)O`, which Ki is on record?
A: The Ki was “Not Active”.

Q: With `Cc1c(C(=O)N[C@H](C(=O)O)C(C)C)nn(-c2ccccc2)c1-n1cccc1` as the compound, how does the Ki read?
A: The Ki was “Not Active”.

Q: With `CC(C)(C)[C@H](NC(=O)c1cc(-n2cccc2)n(-c2ccccc2)n1)C(=O)O` as the compound, how does the Ki read?
A: The Ki was “Not Active”.

Q: How did the Ki turn out when `CNC(=O)[C@@H](NC(=O)c1nn(-c2ccc(Cl)cc2Cl)c(-n2cccc2Cl)c1C)C(C)(C)C` was run?
A: Its Ki is “Not Active”.

Q: `CC(C)[C@H](NC(=O)c1cc(-n2cccc2)n(-c2ccccc2)n1)C(N)=O` was tested. Which Ki did it give?
A: The Ki was “Not Active”.

Q: With `CC(C)[C@H](NC(=O)c1cc(-n2cccc2)n(-c2ccc(Cl)cc2)n1)C(=O)O` as the compound, how does the Ki read?
A: Its Ki is “Not Active”.

Q: For `Cc1c(C(=O)N[C@H](C(=O)O)C(C)(C)C)nn(-c2ccc(Cl)cc2Cl)c1-n1cccc1Cl`, which Ki is on record?
A: The Ki was “Not Active”.

Same assay, conditions: read-out: Ki

Q: How did the Ki turn out when `Cc1c(C(=O)N[C@H](C(N)=O)C(C)C)nn(-c2ccc(Cl)c(Cl)c2)c1-n1cccc1Cl` was run?
A: Its Ki is 446 nM.

Q: How did the Ki turn out when `Cc1c(C(=O)N[C@H](C(N)=O)C(C)(C)C)nn(-c2ccc(Cl)c(Cl)c2)c1-n1cccc1Cl` was run?
A: The Ki was 45 nM.

Each compound was assayed against T1, Cannabinoid receptor 1 (assay: Agonist activity at rat brain membrane CB1 receptor assessed as stimulation of [35S]GTPgammaS binding incubated for 60 mins). Settings: not given.
Format: cell membranes

Q: With `Cc1c(C(=O)N[C@H](C(N)=O)C(C)C)nn(-c2ccc(Cl)c(Cl)c2)c1-n1cccc1Cl` as the compound, how does the EC50 read?
A: The EC50 was 849 nM.

Q: With `Cc1c(C(=O)N[C@H](C(N)=O)C(C)(C)C)nn(-c2ccc(Cl)c(Cl)c2)c1-n1cccc1Cl` as the compound, how does the EC50 read?
A: Its EC50 is 1870 nM.

These compounds were tested against Cannabinoid receptor 1 (Rattus norvegicus) (UniProt P20272) (assay: Agonist activity at rat brain membrane CB1 receptor assessed as stimulation of [35S]GTPgammaS binding incubated for 60 mins relative to control). Settings: filed as agonist.
Format: cell membranes

Cannabinoid receptor 1 (Rattus norvegicus), sequence (P20272 whole entry): as above

Q: Which Emax does the source give for `Cc1c(C(=O)N[C@H](C(N)=O)C(C)C)nn(-c2ccc(Cl)c(Cl)c2)c1-n1cccc1Cl` here?
A: Its Emax is 60%.

Q: With `Cc1c(C(=O)N[C@H](C(N)=O)C(C)(C)C)nn(-c2ccc(Cl)c(Cl)c2)c1-n1cccc1Cl` as the compound, how does the Emax read?
A: Its Emax is 70%.

What follows are compounds tested on Mus musculus (assay: Induction of food uptake in CD-1 mouse model at 10 mg/kg, ip measured after 1 hr). Settings: not given.
Format: functional, organism-based
In short: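 Mice dosed i.p. at 10 mg/kg and left 30 min. Each was then placed in an individual cage with 2 g of standard chow, and intake was measured over a 1 h test. Mean ± SEM from the same seven mice at each dose, compared with vehicle-treated animals.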

Q: With `COC(=O)[C@@H](NC(=O)c1cc(-n2cccc2)n(-c2ccc(Cl)cc2)n1)C(C)C` as the compound, how does the Activity read?
A: The Activity was “inactive”.

Q: `CNC(=O)[C@@H](NC(=O)c1nn(-c2ccc(Cl)cc2)c(-n2cccc2)c1C)C(C)(C)C` was tested. Which Activity did it give?
A: The Activity was “Active”.

Q: How did the Activity turn out when `COC(=O)[C@@H](NC(=O)c1cc(-n2cccc2)n(-c2ccccc2)n1)C(C)(C)C` was run?
A: Its Activity is “Active”.

Q: Which Activity does the source give for `COC(=O)[C@@H](NC(=O)c1nn(-c2ccc(Cl)cc2)c(-n2cccc2)c1C)C(C)(C)C` here?
A: Its Activity is “inactive”.

Q: `Cc1c(C(=O)N[C@H](C(N)=O)C(C)(C)C)nn(-c2ccccc2)c1-n1cccc1` was tested. Which Activity did it give?
A: Its Activity is “inactive”.

Q: How did the Activity turn out when `COC(=O)[C@@H](NC(=O)c1nn(-c2ccc(Cl)cc2Cl)c(-n2cccc2Cl)c1C)C(C)C` was run?
A: The Activity was “Active”.

Q: How did the Activity turn out when `COC(=O)[C@@H](NC(=O)c1cc(-n2cccc2)n(-c2ccc(Cl)cc2)n1)C(C)(C)C` was run?
A: The Activity was “inactive”.

Q: `Cc1c(C(=O)N[C@H](C(N)=O)C(C)(C)C)nn(-c2ccc(Cl)c(Cl)c2)c1-n1cccc1Cl` was tested. Which Activity did it give?
A: The Activity was “inactive”.

Q: How did the Activity turn out when `Cc1c(C(=O)N[C@H](C(N)=O)C(C)(C)C)nn(-c2ccc(Cl)cc2)c1-n1cccc1` was run?
A: Its Activity is “inactive”.

The compounds below were run on Mus musculus (assay: Anti-inflammatory activity against zymosan-induced paw edema CD-1 mouse model assessed as reduction of increased paw volume at 100 ug,sc administered 30 mins prior to zymosan challenge and measured after 1 to 4 hrs). Settings: dose 100.0 µg, time lower […], time upper […].
Format: functional, organism-based

Q: Which Activity does the source give for `CNC(=O)[C@@H](NC(=O)c1nn(-c2ccc(Cl)cc2)c(-n2cccc2)c1C)C(C)(C)C` here?
A: The Activity was “Active”.

The compounds below were run on Mus musculus (assay: Antinociceptive activity in CD-1 mouse assessed as increase in response time to thermal nociceptive stimuli at 10 ug, icv measured at 15 to 120 mins). Settings: dose 10.0 µg, time lower […], time upper […].
Format: functional, organism-based
In short: (§1)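 Single i.c.v. injection of 10 μg/10 μL; vehicle saline with 0.1% v/v DMSO. Response latency to thermal stimulus on hot plate recorded over time after dosing. Expressed as % maximum possible effect (%MPE) ± SEM, N = 7.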

Q: `CNC(=O)[C@@H](NC(=O)c1nn(-c2ccc(Cl)cc2)c(-n2cccc2)c1C)C(C)(C)C` was tested. Which Activity did it give?
A: The Activity was “Active”.

The compounds below were run on Mus musculus (assay: Antinociceptive activity in CD-1 mouse assessed as increase in response time to thermal nociceptive stimuli at 10 ug, icv measured after 60 mins by hot plate test). Settings: dose 10.0 µg.
Format: functional, organism-based
In short: as §1

Q: With `Cc1c(C(=O)c2cccc3ccccc23)c2cccc3c2n1[C@H](CN1CCOCC1)CO3` as the compound, how does the Activity read?
A: Its Activity is “Active”.
